Source: ChEMBL document CHEMBL5696442, “Discovery of type II inhibitors of TGFβ-activated kinase 1 (TAK1) and mitogen-activated protein kinase kinase kinase kinase 2 (MAP4K2)” (J Med Chem, 2015)

Columns and labels:
[1] = molecular target: T1, Serine/threonine-protein kinase TBK1 (Homo sapiens) (UniProt Q9UHD2); test: Inhibition of TBK1 Lys1 labeling site in human A-375 cells at 0.5 uM by KiNativ Profiling analysis relative to control; assay type: cell-based
T1 sequence (whole entry): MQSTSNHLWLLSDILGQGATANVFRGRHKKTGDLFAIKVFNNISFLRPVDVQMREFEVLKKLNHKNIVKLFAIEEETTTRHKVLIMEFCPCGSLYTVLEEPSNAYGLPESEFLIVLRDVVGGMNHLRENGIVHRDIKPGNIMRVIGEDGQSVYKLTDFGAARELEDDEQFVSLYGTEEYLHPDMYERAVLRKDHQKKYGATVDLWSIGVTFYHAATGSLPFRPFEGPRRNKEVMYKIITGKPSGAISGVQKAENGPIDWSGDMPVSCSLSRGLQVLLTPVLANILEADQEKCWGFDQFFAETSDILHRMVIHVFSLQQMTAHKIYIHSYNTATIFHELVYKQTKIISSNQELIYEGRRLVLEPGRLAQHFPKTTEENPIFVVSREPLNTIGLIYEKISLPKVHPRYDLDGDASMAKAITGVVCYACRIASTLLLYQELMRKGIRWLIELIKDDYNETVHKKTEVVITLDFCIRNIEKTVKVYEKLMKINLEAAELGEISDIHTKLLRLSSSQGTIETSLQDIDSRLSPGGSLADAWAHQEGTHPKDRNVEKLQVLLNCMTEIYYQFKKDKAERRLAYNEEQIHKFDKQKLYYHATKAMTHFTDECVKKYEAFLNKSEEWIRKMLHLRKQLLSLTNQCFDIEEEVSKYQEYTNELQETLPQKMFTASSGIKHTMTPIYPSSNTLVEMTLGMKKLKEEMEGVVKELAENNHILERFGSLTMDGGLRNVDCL

[2] = molecular target: Serine/threonine-protein kinase WNK1 (Homo sapiens) (UniProt Q9H4A3); test: Inhibition of Wnk1 ATP Loop labeling site in human A-375 cells at 5 uM by KiNativ Profiling analysis relative to control; assay type: cell-based
Sequence of Serine/threonine-protein kinase WNK1 (Homo sapiens) (Q9H4A3 whole entry, looked up): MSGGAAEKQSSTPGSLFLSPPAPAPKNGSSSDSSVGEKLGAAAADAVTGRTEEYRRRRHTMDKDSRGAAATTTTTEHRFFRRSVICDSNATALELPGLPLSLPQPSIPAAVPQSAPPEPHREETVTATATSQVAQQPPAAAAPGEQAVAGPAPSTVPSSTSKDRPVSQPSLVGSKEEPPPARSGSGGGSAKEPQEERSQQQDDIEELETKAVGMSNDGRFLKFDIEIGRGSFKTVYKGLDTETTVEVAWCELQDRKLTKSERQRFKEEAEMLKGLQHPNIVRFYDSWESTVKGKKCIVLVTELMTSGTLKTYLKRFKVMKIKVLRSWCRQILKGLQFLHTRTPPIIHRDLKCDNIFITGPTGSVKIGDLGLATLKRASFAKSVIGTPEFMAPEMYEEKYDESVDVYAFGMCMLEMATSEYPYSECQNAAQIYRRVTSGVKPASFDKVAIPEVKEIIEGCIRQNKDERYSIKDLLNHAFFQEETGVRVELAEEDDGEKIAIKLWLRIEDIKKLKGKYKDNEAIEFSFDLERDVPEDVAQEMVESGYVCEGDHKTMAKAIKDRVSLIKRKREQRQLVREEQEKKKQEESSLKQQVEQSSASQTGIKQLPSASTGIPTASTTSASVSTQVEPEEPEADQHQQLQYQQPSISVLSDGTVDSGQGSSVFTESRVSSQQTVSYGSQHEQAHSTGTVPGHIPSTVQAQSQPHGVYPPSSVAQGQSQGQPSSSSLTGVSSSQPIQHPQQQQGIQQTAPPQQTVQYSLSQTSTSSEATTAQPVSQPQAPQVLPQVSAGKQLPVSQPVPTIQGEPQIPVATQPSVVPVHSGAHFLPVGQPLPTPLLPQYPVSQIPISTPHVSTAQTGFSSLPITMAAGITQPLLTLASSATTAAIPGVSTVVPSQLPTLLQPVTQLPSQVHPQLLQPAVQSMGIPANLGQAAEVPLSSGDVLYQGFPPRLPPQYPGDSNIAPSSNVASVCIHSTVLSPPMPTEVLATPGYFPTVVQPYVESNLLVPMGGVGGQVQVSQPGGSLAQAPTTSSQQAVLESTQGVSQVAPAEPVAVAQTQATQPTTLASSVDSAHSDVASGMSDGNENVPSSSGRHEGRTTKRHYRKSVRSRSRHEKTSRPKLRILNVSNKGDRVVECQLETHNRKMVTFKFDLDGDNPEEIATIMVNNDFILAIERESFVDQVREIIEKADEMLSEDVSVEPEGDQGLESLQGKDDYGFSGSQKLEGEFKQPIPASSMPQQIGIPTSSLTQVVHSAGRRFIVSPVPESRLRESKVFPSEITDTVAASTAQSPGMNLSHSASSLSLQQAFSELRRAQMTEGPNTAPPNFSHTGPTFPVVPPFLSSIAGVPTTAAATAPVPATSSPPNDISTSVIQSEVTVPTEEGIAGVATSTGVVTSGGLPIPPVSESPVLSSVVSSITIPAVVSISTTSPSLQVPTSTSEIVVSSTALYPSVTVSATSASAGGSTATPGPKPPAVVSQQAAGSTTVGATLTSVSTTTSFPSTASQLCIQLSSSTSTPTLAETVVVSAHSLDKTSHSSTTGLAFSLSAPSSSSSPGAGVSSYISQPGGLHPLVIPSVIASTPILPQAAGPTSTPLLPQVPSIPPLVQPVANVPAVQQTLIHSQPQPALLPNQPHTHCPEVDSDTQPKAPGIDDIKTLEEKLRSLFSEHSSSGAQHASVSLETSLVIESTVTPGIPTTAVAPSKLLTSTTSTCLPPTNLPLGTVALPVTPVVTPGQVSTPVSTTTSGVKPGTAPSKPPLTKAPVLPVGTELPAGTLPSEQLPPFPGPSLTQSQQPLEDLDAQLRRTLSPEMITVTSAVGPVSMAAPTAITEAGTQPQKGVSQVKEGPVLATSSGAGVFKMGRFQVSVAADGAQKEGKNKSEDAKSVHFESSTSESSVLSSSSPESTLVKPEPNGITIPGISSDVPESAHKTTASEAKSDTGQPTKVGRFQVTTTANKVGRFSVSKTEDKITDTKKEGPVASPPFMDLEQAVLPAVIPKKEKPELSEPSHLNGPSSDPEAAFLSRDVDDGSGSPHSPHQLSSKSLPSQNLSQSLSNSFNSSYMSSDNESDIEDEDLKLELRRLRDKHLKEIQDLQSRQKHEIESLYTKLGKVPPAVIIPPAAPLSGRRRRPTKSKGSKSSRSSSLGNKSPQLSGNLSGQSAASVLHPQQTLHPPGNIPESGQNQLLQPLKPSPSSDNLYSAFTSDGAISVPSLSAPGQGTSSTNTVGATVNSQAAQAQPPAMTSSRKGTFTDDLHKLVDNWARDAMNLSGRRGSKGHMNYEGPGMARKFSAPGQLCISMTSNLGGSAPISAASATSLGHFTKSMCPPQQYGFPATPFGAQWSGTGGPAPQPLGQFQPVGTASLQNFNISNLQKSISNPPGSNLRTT

[3] = molecular target: T2, Serine/threonine-protein kinase NLK (Homo sapiens) (UniProt Q9UBE8); test: Inhibition of NLK Lys2 labeling site in human A-375 cells at 0.5 uM by KiNativ Profiling analysis relative to control; assay type: cell-based
T2 sequence (whole entry): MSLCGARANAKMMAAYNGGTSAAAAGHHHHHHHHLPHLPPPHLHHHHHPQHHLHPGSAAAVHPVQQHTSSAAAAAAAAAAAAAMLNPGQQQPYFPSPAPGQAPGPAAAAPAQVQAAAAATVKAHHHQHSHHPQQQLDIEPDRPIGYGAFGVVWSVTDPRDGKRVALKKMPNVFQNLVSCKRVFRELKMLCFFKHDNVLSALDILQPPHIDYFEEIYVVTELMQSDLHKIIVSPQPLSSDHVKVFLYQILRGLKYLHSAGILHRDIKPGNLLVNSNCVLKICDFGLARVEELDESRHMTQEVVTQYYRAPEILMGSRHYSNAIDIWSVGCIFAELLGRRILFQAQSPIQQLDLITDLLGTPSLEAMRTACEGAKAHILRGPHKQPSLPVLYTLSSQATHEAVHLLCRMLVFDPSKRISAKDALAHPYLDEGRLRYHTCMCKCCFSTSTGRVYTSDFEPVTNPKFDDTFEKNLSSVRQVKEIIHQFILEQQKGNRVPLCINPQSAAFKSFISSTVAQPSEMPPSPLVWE

[4] = molecular target: T3, Mitogen-activated protein kinase kinase kinase kinase 4 (Homo sapiens, UniProt O95819); test: Inhibition of ZC1/HGK Lys1 labeling site in human A-375 cells at 5 uM by KiNativ Profiling analysis relative to control; assay type: cell-based
T3 sequence (O95819 2-1239 limits assumed): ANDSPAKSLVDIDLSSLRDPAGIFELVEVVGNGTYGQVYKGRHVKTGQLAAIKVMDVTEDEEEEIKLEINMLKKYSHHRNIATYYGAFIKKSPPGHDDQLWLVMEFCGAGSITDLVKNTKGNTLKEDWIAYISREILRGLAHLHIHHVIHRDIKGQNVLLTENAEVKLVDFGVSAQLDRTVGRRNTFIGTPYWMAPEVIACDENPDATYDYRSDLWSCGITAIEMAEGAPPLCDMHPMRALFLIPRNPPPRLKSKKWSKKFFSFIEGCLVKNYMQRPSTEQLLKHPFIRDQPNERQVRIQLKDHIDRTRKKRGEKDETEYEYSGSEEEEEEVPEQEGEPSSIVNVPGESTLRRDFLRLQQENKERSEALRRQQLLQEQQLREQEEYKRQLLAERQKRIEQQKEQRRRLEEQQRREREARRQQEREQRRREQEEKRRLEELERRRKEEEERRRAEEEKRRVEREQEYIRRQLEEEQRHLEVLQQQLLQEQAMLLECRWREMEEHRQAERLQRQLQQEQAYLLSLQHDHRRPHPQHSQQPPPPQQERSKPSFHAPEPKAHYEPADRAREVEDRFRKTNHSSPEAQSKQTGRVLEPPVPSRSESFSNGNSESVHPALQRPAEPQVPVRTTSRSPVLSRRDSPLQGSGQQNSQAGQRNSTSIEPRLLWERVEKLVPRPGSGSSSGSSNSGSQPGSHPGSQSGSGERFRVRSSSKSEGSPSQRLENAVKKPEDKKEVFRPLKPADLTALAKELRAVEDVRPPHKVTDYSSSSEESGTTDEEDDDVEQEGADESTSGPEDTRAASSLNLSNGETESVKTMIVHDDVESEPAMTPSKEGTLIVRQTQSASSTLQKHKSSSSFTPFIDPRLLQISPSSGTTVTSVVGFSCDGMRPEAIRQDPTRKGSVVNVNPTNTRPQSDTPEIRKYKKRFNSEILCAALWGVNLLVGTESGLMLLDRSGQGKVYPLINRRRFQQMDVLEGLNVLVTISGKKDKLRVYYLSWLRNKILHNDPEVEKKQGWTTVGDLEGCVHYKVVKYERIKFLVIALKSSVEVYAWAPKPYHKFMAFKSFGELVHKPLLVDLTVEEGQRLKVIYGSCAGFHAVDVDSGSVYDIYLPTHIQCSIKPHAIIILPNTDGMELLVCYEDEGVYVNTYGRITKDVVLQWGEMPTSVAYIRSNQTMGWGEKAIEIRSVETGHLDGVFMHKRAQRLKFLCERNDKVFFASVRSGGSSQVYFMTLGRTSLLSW

[5] = molecular target: Serine/threonine-protein kinase 25 (Homo sapiens) (UniProt O00506); test: Inhibition of YSK1 ACT labeling site in human A-375 cells at 5 uM by KiNativ Profiling analysis relative to control; assay type: cell-based
Sequence of Serine/threonine-protein kinase 25 (Homo sapiens) (O00506 whole entry, looked up): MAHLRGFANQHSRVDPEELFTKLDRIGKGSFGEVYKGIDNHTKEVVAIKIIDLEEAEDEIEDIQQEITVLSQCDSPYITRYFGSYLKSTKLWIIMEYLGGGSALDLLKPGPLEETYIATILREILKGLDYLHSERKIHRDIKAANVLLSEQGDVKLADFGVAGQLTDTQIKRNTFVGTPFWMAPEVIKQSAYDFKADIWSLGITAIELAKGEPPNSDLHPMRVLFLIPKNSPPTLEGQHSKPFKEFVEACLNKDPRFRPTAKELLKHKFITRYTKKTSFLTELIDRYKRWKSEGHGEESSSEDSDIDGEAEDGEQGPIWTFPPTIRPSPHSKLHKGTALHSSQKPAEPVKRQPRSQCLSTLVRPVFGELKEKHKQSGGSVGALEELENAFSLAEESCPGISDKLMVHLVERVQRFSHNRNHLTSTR

[6] = molecular target: T3, Mitogen-activated protein kinase kinase kinase kinase 4; test: Inhibition of ZC1 Lys2 labeling site in human A-375 cells at 0.5 uM by KiNativ Profiling analysis relative to control; assay type: cell-based
[7] = molecular target: T4, Serine/threonine-protein kinase 3 (Homo sapiens) (UniProt Q13188); test: Inhibition of MST2 Lys1 labeling site in human A-375 cells at 5 uM by KiNativ Profiling analysis relative to control; assay type: cell-based
T4 sequence (whole entry): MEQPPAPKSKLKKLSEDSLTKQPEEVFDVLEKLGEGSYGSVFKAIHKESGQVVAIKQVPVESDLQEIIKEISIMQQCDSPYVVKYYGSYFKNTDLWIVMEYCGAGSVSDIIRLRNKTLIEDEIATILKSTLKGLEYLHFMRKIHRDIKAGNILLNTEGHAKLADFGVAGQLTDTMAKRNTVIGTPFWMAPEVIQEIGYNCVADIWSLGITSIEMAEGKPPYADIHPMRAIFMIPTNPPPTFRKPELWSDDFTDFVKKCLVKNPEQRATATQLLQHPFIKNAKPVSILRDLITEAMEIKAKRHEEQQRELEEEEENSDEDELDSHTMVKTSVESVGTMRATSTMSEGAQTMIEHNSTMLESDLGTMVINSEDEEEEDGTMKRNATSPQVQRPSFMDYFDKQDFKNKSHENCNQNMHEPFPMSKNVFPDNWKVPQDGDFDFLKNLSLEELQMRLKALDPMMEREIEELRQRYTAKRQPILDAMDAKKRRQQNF

[8] = molecular target: Protein kinase C beta type (Homo sapiens) (UniProt P05771); test: Inhibition of PKCb Lys2 labeling site in human A-375 cells at 5 uM by KiNativ Profiling analysis relative to control; assay type: cell-based
Sequence of Protein kinase C beta type (Homo sapiens) (P05771 2-671 limits assumed): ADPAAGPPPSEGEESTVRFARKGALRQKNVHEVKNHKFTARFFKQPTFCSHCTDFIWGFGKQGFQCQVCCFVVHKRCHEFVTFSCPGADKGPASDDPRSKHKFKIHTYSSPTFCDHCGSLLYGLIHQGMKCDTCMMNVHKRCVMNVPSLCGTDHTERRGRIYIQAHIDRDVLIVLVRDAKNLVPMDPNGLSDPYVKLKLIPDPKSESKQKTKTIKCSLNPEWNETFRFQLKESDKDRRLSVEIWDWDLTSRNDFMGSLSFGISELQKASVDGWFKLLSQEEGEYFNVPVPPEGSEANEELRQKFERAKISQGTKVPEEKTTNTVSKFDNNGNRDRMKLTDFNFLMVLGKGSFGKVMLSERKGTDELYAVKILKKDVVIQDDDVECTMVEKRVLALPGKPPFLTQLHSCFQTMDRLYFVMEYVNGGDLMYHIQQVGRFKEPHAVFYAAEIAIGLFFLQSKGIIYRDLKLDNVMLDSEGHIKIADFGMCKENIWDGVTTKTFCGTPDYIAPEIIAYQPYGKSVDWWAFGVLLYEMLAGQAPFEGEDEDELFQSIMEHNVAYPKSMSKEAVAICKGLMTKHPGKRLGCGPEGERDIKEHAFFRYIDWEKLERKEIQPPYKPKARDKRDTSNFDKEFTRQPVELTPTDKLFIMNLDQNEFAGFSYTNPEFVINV

[9] = molecular target: Serine/threonine-protein kinase 26 (Homo sapiens) (UniProt Q9P289); test: Inhibition of MST4 Lys2 labeling site in human A-375 cells at 0.5 uM by KiNativ Profiling analysis relative to control; assay type: cell-based
Sequence of Serine/threonine-protein kinase 26 (Homo sapiens) (Q9P289 2-416 limits assumed): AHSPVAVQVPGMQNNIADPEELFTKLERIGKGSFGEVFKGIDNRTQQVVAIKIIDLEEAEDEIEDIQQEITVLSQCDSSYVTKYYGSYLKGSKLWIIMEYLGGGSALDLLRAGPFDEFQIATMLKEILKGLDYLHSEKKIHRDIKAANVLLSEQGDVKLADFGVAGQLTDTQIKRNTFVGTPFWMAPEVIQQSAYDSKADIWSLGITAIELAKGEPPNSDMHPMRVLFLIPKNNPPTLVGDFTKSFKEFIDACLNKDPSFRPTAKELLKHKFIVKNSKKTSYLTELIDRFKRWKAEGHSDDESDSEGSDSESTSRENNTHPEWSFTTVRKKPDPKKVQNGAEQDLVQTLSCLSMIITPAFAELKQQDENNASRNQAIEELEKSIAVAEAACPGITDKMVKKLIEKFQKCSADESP

[10] = molecular target: DNA-PK/Ku70/Ku85 (Homo sapiens) (UniProt P78527+P12956+P13010); test: Inhibition of DNAPK ATP labeling site harbouring KGGSWIQEINVAEK in human A-375 cells at 0.5 uM by KiNativ Profiling analysis relative to control; assay type: cell-based
Summary of the method: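 Live A375 melanoma cells were treated with compound at 0.5 or 5 μM, then lysed. Lysates were labeled with a lysine-reactive ATP or ADP-biotin probe. The read-out was protection of each kinase probe-labeling site from labeling, relative to control.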

[11] = molecular target: T3, Mitogen-activated protein kinase kinase kinase kinase 4; test: Inhibition of ZC1 Lys2 labeling site in human Huh-7 cell lysate at 1 uM by KiNativ Profiling analysis relative to control; assay type: subcellular

`CCN1CCN(Cc2ccc(NC(=O)c3ccc(C)c(/C=C/c4cnc5[nH]ccc5c4OC)c3)cc2C(F)(F)F)CC1` gave an inhibition [1] of 28.7%, an inhibition [2] of 13.7% and an inhibition [3] of 27.3%. For the same compound, the inhibition [4] was greater than 88%, the inhibition [5] was 13.7% and the inhibition [6] was 48.1%. The inhibition [7] was 25%, the inhibition [8] was 50.2% and the inhibition [9] was 9.8%. The inhibition [10] was 17.8%.
With `CCN1CCN(Cc2ccc(NC(=O)c3ccc(C)c(Oc4ccnc5[nH]ccc45)c3)cc2C(F)(F)F)CC1` the inhibition [1] was 17.1%, the inhibition [2] was 13.1% and the inhibition [3] was 3.1%. It also gave an inhibition [4] of 86.4%, an inhibition [5] of 35.1% and an inhibition [6] of 70.8%. The inhibition [7] was 13.7%, the inhibition [8] was 51% and the inhibition [9] was 12.5%. For the same compound, the inhibition [10] was 34%.
Compound `CNc1cc(Oc2cc(C(=O)Nc3cc(-n4cnc(C)c4)cc(C(F)(F)F)c3)ccc2C)ncn1` has an inhibition [11] of 24.1%.
In the case of `CNc1cc(Oc2cc(C(=O)Nc3cc(N4CCN(C)CC4)cc(C(F)(F)F)c3)ccc2C)ncn1`, the inhibition [11] was 2.7%.
